CRFBP-R2 block: antagonists of CRF-BP/CRF-R2 complex, primary screen, cell-based, HEK293, calcium dye fluorescence, uHTS | CRF-induced calcium fluorescence | inhibition, % at 11.8 µM | hit rate 0.59% among 350,000 | AID 588475, 2011;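 active = inhibition of the ligand-induced calcium signal above about 50% at the single tested concentration, limit read from the data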
CRFBP-R2 agonist: agonists of CRF-BP/CRF-R2 complex, primary screen, cell-based, HEK293, calcium dye fluorescence, uHTS; calcium dye fluorescence (FLIPR); percent of saturating CRF peptide response; activation, % at 13.2 µM; hit rate 0.46% among 350,000; AID 588473, 2011;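 active = activation of at least 50%, plus an integration ratio under a set limit after plate pattern correction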
TAAR1 ag: human TAAR1 agonists, primary screen, Fluo-8 calcium fluorescence, CHO RD-HGA16 cells | activation, % at 3 µM | vehicle wells 0%, saturating PEA agonist 100% | Trace amine-associated receptor 1 (Homo sapiens), Q96RJ0 | AID 624467, 2012 | hit rate 0.99% among 360,000;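 active = activation above the mean activation of all test compounds in the run plus 3 SD, cut at about 38% in these data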
Target sequence (Q96RJ0 whole entry, looked up): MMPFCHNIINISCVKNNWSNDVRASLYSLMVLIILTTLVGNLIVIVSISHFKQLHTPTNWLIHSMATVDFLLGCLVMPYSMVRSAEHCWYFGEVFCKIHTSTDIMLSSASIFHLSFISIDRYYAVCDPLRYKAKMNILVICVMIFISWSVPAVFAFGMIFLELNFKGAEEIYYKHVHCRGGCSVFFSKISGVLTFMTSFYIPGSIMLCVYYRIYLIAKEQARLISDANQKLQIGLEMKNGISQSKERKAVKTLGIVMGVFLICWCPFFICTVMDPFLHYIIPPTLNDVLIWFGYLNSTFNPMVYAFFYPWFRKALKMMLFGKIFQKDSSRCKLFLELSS
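Signal – calcium-sensitive Fluo-8 signal, excitation 470-495, emission 515-575 nm · System – RD-HGA16 (CHO) cells co-expressing Gα16 and hTAAR1 · Incubation – 17-24 h seeding, 75 min 37 °C dye, 30 min RT · Compound dosing – 3 µM single concentration · Repeats – no replicates (n 1)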
TMEM16A act: TMEM16A chloride channel activators or potentiators, primary screen, cell-based, HTS. Anoctamin-1 (Mus musculus), Q8BHY3. HEK293 TMEM16A/YFP-H148Q/I152L, iodide quench fluorescence; active compounds read low. B-score at 10 µM. hit rate 0.3% among 340,000. AID 623877, 2012;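 active = fluorescence-ratio B-score plate-corrected deviation score at least 3 library SD below zero, with starting fluorescence score within 5 deviations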;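 also: channel opened by trigger with iodide after compound preincubation; score built on the fluorescence ratio of max minus min over baseline; more negative score means more quench and so TMEM16A activation or potentiation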
TAAR1 antagonist: human TAAR1 antagonists, primary screen, Fluo-8 calcium fluorescence, CHO RD-HGA16 cells; antagonist; hit rate 1.5% among 360,000; AID 624466, 2012; inhibition, % at 3 µM;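 active = inhibition above a per-plate cutoff, the mean inhibition of test compounds on that plate plus 3 SD, cut at about 49% in these data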
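Material: RD-HGA16 CHO cells with stable hTAAR1 and Gα16; Dosing: single nominal final test compound concentration of 3 µM; Schedule: seeding 17-24 h prior, 75-min 37 °C, 30-min RT dye loading; Detection: kinetic Fluo-8 calcium fluorescence measurement; Measure: % inhibition from peak post-agonist over basal fluorescence ratio; Benchmarks: vehicle and agonist controls.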
ANO1 block: TMEM16A chloride channel inhibitors, primary screen, cell-based, HTS. AID 588511, 2011. Anoctamin-1 (Mus musculus), Q8BHY3. normalized B-score (activity score, 25-100; higher = stronger inhibition) at 10 µM. hit rate 1.2% among 310,000. HEK293 TMEM16A/YFP iodide influx fluorescence, ionomycin;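 active = ratio plate-corrected score three or more library SD toward inhibition, starting fluorescence score within five deviations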;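 also: score derived from kinetic fluorescence span divided by baseline fluorescence per well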
Large screens that a line does not name were inactive. An excerpt weighted towards active compounds, which were near 3.9% of everything screened.

CCCNC(=O)c1noc2c1CCc1ccccc1-2	none
Cn1cc(CNC(=O)CC2C(=O)NCCN2CC(C)(C)C)cn1 (configuration not stated)	none
Clc1ccc(-n2cc(COCc3ccccc3)nn2)cc1	CRFBP-R2 block 63
CCN(CC(=O)Nc1c(F)cccc1F)C(=O)c1ccc(S(=O)(=O)N2CCC(C)CC2)cc1	CRFBP-R2 block 122 (no result: ANO1 block)
C#CCNC(=O)C1=C[C@H](c2cn(C(C)=O)c3ccccc23)C[C@H](OCc2ccc(CO)cc2)O1	TAAR1 ag 44, TAAR1 antagonist 49
CCn1c(CCNC(=O)c2ccccc2Cl)n[nH]c1=S	CRFBP-R2 block 82
Cc1ccc2cccc(S(=O)(=O)N3CCCc4ccccc43)c2n1	CRFBP-R2 agonist 88
CCC(C(=O)OCC(=O)Nc1cc(Cl)cc(Cl)c1)c1ccccc1 (configuration not stated)	ANO1 block 100
CN(C[C@H](Cc1ccccc1)N(C[C@@H](Cc1cccc2ccccc12)N(CCc1ccccc1)N=O)N=O)N=O	TAAR1 ag 41
Cc1cccc(C(C(=O)NC2CCCCC2)N(C(=O)c2csnn2)C2CC2)c1 (configuration not stated)	none
O=C(Nc1ccc(Cl)c([N+](=O)[O-])c1)C(Sc1ccccc1)c1ccccc1 (configuration not stated)	TAAR1 antagonist 57.3, ANO1 block 100
COc1cccc(C(=O)N2CCN(C(=O)C3COc4ccccc4O3)CC2)c1 (configuration not stated)	none
Cc1ccc(CN2C(=O)C(C)Nc3ncnc(N4CCN(c5ccccn5)CC4)c32)cc1 (configuration not stated)	none
Cc1[nH]c2ccccc2c1SCc1nnc(SCc2ccccc2)n1C	CRFBP-R2 block 114.5
CC1CCCCN1CCCNC(=O)CN1C(=O)c2cccnc2Oc2ccc(Cl)cc21 (configuration not stated)	none
CC(Oc1ccccc1Cl)C(=O)Nc1ccc(S(=O)(=O)N2CCOCC2)cc1 (configuration not stated)	none (no result: ANO1 block)
CCC(C(=O)NCCN1CCOCC1)n1c2ccccc2c2nc(=O)cc(C)n21 (configuration not stated)	CRFBP-R2 block 52
Cc1cc(C)c2sc(N(CCCN(C)C)C(=O)c3ccc(S(=O)(=O)N(C)C4CCCCC4)cc3)nc2c1	TAAR1 ag 40.6
CC1CCC(N(CCCN)Cc2ccco2)CC1C (configuration not stated)	none
CC(C)CCn1nnnc1C(C(C)C)N1CCC(C(N)=O)CC1 (configuration not stated)	ANO1 block 100
Cc1nn(-c2ccccc2)c(C)c1Cc1ccc(O)cc1	none
COc1cccc(NC(=O)CN(C)C(=O)COc2ccccc2Cc2ccccc2)c1	none (no result: ANO1 block)
CCOC(=O)C1CCCN(C2=NC(=O)/C(=C/c3ccc(N(C)C)cc3)S2)C1 (configuration not stated)	CRFBP-R2 agonist 69
O=C(C/C=N/OCc1c(Cl)cccc1Cl)c1cnc(-c2ccccc2)s1	ANO1 block 100
Cc1ccc(-c2nc(C#N)c(NCCc3ccccn3)o2)cc1	none
COc1ccc(-c2cc(=O)c3ccc(O)cc3o2)cc1OC	none (no result: CRFBP-R2 block, CRFBP-R2 agonist, TMEM16A act, ANO1 block)
CC(=O)NC(CC(=O)OCC(=O)N1CCN(S(=O)(=O)c2ccc(C)cc2C)CC1)c1ccccc1 (configuration not stated)	none (no result: ANO1 block)
Cc1cc(C)n2nc(C(=O)N/N=C/c3ccco3)nc2n1	none
COCCn1c2nc(=O)n(-c3ccccc3)c(=O)c-2nc2ccccc21	CRFBP-R2 agonist 194.2, TAAR1 ag 58.9 (no result: TMEM16A act, ANO1 block)
Cc1cccc(C)c1NC(=O)CNC(=O)c1ccc(N2CCCC2)c([N+](=O)[O-])c1	none (no result: ANO1 block)
COc1ccc(S(=O)(=O)N2CCCCCC2)cc1NC(=O)c1c2c(nc3ccccc13)CCN(Cc1ccccc1)C2	none
O=C(OC(C(=O)NC1CCCCC1)c1ccc(C(F)(F)F)cc1)c1ccco1 (configuration not stated)	none
COc1ccc(C(=O)NC(C(=O)NCC2(N3CCCCC3)CCCCC2)C(C)C)cc1 (configuration not stated)	none (no result: ANO1 block)
CCN(CC(=O)Nc1c(F)cccc1F)C(=O)c1ccc(S(=O)(=O)N2CCCCCC2)cc1	none (no result: ANO1 block)
OCCOCCN1CCN(C(=S)Nc2ccccc2)CC1	CRFBP-R2 block 70
CCCCn1c(N)c(N(CC(C)C)C(=O)Cc2ccc(S(=O)(=O)N3CCOCC3)s2)c(=O)[nH]c1=O	CRFBP-R2 agonist 54, TMEM16A act -7.5 (no result: ANO1 block)

From PubChem
